Source: ChEMBL document CHEMBL4699492, “Discovery of Novel Pyrazolo[3,4-b] Pyridine Derivatives with Dual Activities of Vascular Remodeling Inhibition and Vasodilation for the Treatment of Pulmonary Arterial Hypertension” (J Med Chem, 2020)

Test system: Aorta
Test: Vasodilating activity in Sprague-Dawley rat aortic rings assessed as reduction in phenylephrine-induced contractions at 1 uM relative to control
Assay type: functional
Settings: not given
In short: (§1)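 Thoracic aorta from male SD rats (250-280 g) anesthetized with chloral hydrate, cut into 4 mm rings. Rings held in Krebs-Henseleit at 37 °C gassed with 95% O2/5% CO2, under 2 g resting tension, equilibrated 60 min, and precontracted with 10^-7 M phenylephrine. Cumulative concentrations of 3×10^-9 to 10^-6 M (final) applied. Percent relaxation of the initial contraction taken at 1 µM, and EC50 derived.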

Structure (SMILES)	Emax at 1 µM
Cc1nn(-c2ccccc2)c2nc(OCc3ccccc3F)c(-c3nc(N)c(N4CCCC4)c(N)n3)cc12	29.8%
Cc1nn(-c2ccccc2)c2nc(OCc3ccccc3F)c(-c3nc(N)c(NC(=O)OC4CCCC4)c(N)n3)cc12	15.5%
Cc1nn(-c2ccccc2)c2nc(OCc3ccccc3F)c(-c3nc(N)c(N(C)C)c(N)n3)cc12	46.1%

Test system: not listed separately
Test: Antiproliferative activity against HLF1 cells assessed as reduction in TGFbeta-induced cell proliferation measured after 48 hrs by CCK8 assay
Assay type: functional, cell-based
Settings: Homo sapiens, HLF1, 48 h
In short: (§2)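 HPASMCs grown in high-glucose D-MEM with 20% FBS and HLF1 in D-MEM/F-12 (1:1) with 10% FBS. Cells stimulated with TGF-β (10 ng/mL) at 37 °C, 5% CO2, then exposed to a concentration range for 48 h. CCK-8 added for 4 h and absorbance read at 490 nm. IC50 derived from the curves.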

Structure (SMILES)	IC50
Cc1nn(-c2ccccc2)c2nc(OCc3ccccc3F)c(-c3nc(N)c(N4CCCC4)c(N)n3)cc12	> 100 µM
Cc1nn(-c2ccccc2)c2nc(OCc3ccccc3F)c(-c3nc(N)c(NC(=O)OC4CCCC4)c(N)n3)cc12	63.4 µM
Cc1nn(-c2ccccc2)c2nc(OCc3ccccc3F)c(-c3nc(N)c(N(C)C)c(N)n3)cc12	> 100 µM

Test system: Aorta
Test: Vasodilating activity in Sprague-Dawley rat aortic rings assessed as reduction in phenylephrine-induced contractions
Assay type: functional, tissue-based
Settings: not given
In short: as §1

Structure (SMILES)	EC50
Cc1nn(-c2ccccc2)c2nc(OCc3ccccc3F)c(-c3nc(N)c(N4CCCC4)c(N)n3)cc12	12.7 µM
Cc1nn(-c2ccccc2)c2nc(OCc3ccccc3F)c(-c3nc(N)c(NC(=O)OC4CCCC4)c(N)n3)cc12	> 100 µM
Cc1nn(-c2ccccc2)c2nc(OCc3ccccc3F)c(-c3nc(N)c(N(C)C)c(N)n3)cc12	1.1 µM

Test system: not listed separately
Test: Antiproliferative activity against HPASMC assessed as reduction in TGFbeta-induced cell proliferation measured after 48 hrs by CCK8 assay
Assay type: functional, tissue-based
Settings: Homo sapiens, Pulmonary Artery Smooth Muscle Cells
In short: as §2

Structure (SMILES)	IC50
Cc1nn(-c2ccccc2)c2nc(OCc3ccccc3F)c(-c3nc(N)c(N4CCCC4)c(N)n3)cc12	29.3 µM
Cc1nn(-c2ccccc2)c2nc(OCc3ccccc3F)c(-c3nc(N)c(NC(=O)OC4CCCC4)c(N)n3)cc12	24.8 µM
Cc1nn(-c2ccccc2)c2nc(OCc3ccccc3F)c(-c3nc(N)c(N(C)C)c(N)n3)cc12	56.5 µM
